Results: PubChem BioAssay
Activity calls are given as the source filed them.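 Rule for the calls, unless noted: active = viability loss from added drug above about 55%, and viability with drug at most 40%, in both replicates (limit read from the data, passing the limit was not always enough); inconclusive = both conditions met in only one replicate; inactive = neither replicate meets both conditions.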

Tests used:
[1] = reduced viability of SK-BR-3 breast cancer cells – cell-based, 24 h, human, pilot screen (AID 572;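 active = viability at or below 10% of carrier control in both of two separate runs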;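 note: compound exposure lasted between 18 and 24 h rather than exactly 24 h; 100% = carrier-treated control wells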); conditions: SK-BR-3 viability, CellTiter-Glo luminescence, at 10 µM, stronger effect = lower value
[2] = HUVEC growth inhibition – cell-based, human, primary screen (AID 575;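 active = viability at or below 30% in both replicate assays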;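 note: 100% = median of untreated cell wells with 0.1% DMSO on each plate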); conditions: HUVEC proliferation, CellTiter-Glo luminescence, 72 h; at 10 µM; stronger effect = lower value
Procedure, shortened: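 Test system: primary human umbilical vein endothelial cells. Quantity: 1250 cells/well. Compound: single 10 µM dose, 0.1% DMSO, from 5x medium stock. Timing: 72 h treatment at 37 °C. Detection: ATP-based CellTiter-Glo luminescent read. Benchmarks: vehicle and MePR control wells. Format: 384-well plates coated with collagen.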

[3] = H69AR cell proliferation blockers – human, duplicate replicates, primary screen (AID 580;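 active = viability at or under a set limit in both replicates, limit being median viability minus 3 SD, cut at about 48% in these data, passing the limit was not always enough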;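 note: 100% = mean luminescence of untreated wells and 0% = no signal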); conditions: H69AR lung tumor cells viability, ATP luminescence, 72 h; at 10 µM; stronger effect = lower value
[4] = MRP1 drug-resistance reversers in H69AR cells – cell-based, doxorubicin co-treatment, pilot screen (AID 601); conditions: CellTiter-Glo, 72 h, at 10 µM; for differential viability (reversal): stronger effect = higher value
[5] = yeast transport mutant growth inhibition pilot in 384-well plates, post-Golgi transport modulator project (AID 636; in the data active = inhibition above about 31%); conditions: absorbance 615 nm, about 18 h, stronger effect = higher value
[6] = growth suppression of yeast trafficking mutant, preliminary HTS, modulators of trafficking downstream of Golgi apparatus project, 1536-format plate, OD 615 nm (AID 637; in the data active = inhibition above about 30%); conditions: yeast transport mutant growth, absorbance 615 nm, 18 h; stronger effect = higher value
[7] = H69AR cells + 2 uM doxorubicin, measured here: viability with 2 uM doxorubicin, stronger effect = lower value
[8] = H69AR cells, compound alone cytotoxicity

SMILES	viability [1]	viability [2]	viability [3]	differential viability (reversal) ([4]; H69AR cells + 2 uM doxorubicin)	viability [4, 7]	viability [4, 8]	inhibition [5]	inhibition [6]
COc1ccc(CC(=O)Nc2cc(Cl)ccc2O)cc1	110% (inactive)	84.5% (inactive)	81.1% (inactive)	0.69% (inactive)	80.4%	81.1%	-4.53% (inactive)	-3.09% (inactive)
O=C(Nc1ccccn1)N1CCOCC1	123% (inactive)	110% (inactive)	95.5% (inactive)	6.42% (inactive)	89.1%	95.5%	-7.3% (inactive)	-5.45% (inactive)
CCOC(=O)c1cnc(SC2CC(=O)N(c3ccc(OC)c(OC)c3)C2=O)nc1N (stereo not drawn)	121% (inactive)	101% (inactive)	111% (inactive)	14% (inactive)	96.8%	111%	-0.55% (inactive)	1.13% (inactive)
COc1cc2c3c(c1)/C(=C1/SC(NC(C)=O)=NC1=O)C(=O)N3C(C)(C)C=C2C	91% (inactive)	54.8% (inactive)	72.2% (inactive)	-7.9% (inactive)	80.2%	72.2%	-10% (inactive)	-1.77% (inactive)
COc1cccc(S(=O)(=O)Nc2ccc(C(=O)N3CCN(C(=O)c4ccco4)CC3)cc2)c1	85% (inactive)	104% (inactive)	86.3% (inactive)	14.7% (inactive)	71.5%	86.3%	-2.19% (inactive)	-0.97% (inactive)
Cc1csc(NC(=O)C2CCCO2)n1 (stereo not drawn)	87% (inactive)	86.9% (inactive)	91.4% (inactive)	9.97% (inactive)	81.4%	91.4%	-4.16% (inactive)	10.3% (inactive)
O=C(C1CCN(C2CC(=O)N(c3ccc(F)cc3)C2=O)CC1)N1CCOCC1 (stereo not drawn)	106% (inactive)	105% (inactive)	101% (inactive)	4.69% (inactive)	96.2%	101%	-1.43% (inactive)	4.43% (inactive)
OCC(O)CN1CCN(c2ccccc2)CC1 (stereo not drawn)	119% (inactive)	100% (inactive)	92.9% (inactive)	-1.6% (inactive)	94.5%	92.9%	1.95% (inactive)	3.83% (inactive)
CCC(C)(C)n1nnnc1C(c1cc2cc(C)ccc2[nH]c1=O)N1CCCC1 (stereo not drawn)	94% (inactive)	98.7% (inactive)	98.6% (inactive)	9.6% (inactive)	89%	98.6%	-4.55% (inactive)	4.26% (inactive)
CCOc1ccc(NS(=O)(=O)c2ccc(OCC(=O)N3CCCC3)cc2)cc1	92% (inactive)	102% (inactive)	88.7% (inactive)	3.44% (inactive)	85.2%	88.7%	1.51% (inactive)	-4.84% (inactive)
CCOC(=O)C1=C(C)Nc2nc(SCC(=O)OC)nn2C1c1cc(F)cc(F)c1 (stereo not drawn)	91.5% (inactive)	75.4% (inactive)	92.9% (inactive)	7.16% (inactive)	85.7%	92.9%	-8.24% (inactive)	2.06% (inactive)
COC(=O)CSc1nnc(CSc2nc(C)cc(C)n2)n1Cc1ccco1	81% (inactive)	104% (inactive)	99.8% (inactive)	24.3% (inactive)	75.5%	99.8%	-4.53% (inactive)	-7.27% (inactive)
CCC(=O)OC1(C#CCOc2ccc(OC)cc2)CCN(C)CC1	94% (inactive)	105% (inactive)	105% (inactive)	1.41% (inactive)	103%	105%	-0.53% (inactive)	1.64% (inactive)
O=C(Nc1ccc(Br)c2cccnc12)c1ccc(Cn2cc(Cl)cn2)o1	156% (inactive)	43% (inactive)	87.4% (inactive)	9.23% (inactive)	78.2%	87.4%	-1.56% (inactive)	-3.44% (inactive)
O=C(NC1CC1)c1ccc(S(=O)(=O)NCC2CCCCC2)cc1	112% (inactive)	79.4% (inactive)	102% (inactive)	5.06% (inactive)	97%	102%	-6.85% (inactive)	-0.32% (inactive)
CCN(CC)CCNC(=O)c1cc(Cl)c(N)cc1OC	89% (inactive)	85.9% (inactive)	93.8% (inactive)	-8.38% (inactive)	102%	93.8%	-3.25% (inactive)	-2.5% (inactive)
CC(=O)OCC(=O)[C@@]1(O)CC[C@H]2[C@@H]3CCC4=CC(=O)CC[C@]4(C)[C@H]3C(=O)C[C@@]21C	108% (inactive)	95.9% (inactive)	104% (inactive)	8.62% (inactive)	95.2%	104%	-4.55% (inactive)	-1.33% (inactive)
CN(Cc1nc(-c2ccncc2)no1)S(=O)(=O)c1ccc(Cl)cc1	115% (inactive)	87.2% (inactive)	88.9% (inactive)	-9.07% (inactive)	98%	88.9%	1.78% (inactive)	13.6% (inactive)

SMILES	viability [1]	viability [2]	viability [3]	differential viability (reversal) ([4]; H69AR cells + 2 uM doxorubicin)	viability [4, 7]	viability [4, 8]	inhibition [5]	inhibition [6]
CCCCn1nnnc1NCc1cccs1	98% (inactive)	97% (inactive)	99.2% (inactive)	14.4% (inactive)	84.8%	99.2%	-6.49% (inactive)	-0.33% (inactive)
CN(C(=O)Cn1c(=O)n(CCCCC(=O)NC2CCCC2)c(=O)c2ccccc21)C1CCCCC1	106% (inactive)	63.2% (inactive)	93% (inactive)	12.2% (inactive)	80.9%	93%	-2.73% (inactive)	5.08% (inactive)
O=C(CSCc1ccc(F)cc1)NC1CCCC1	137% (inactive)	108% (inactive)	95.8% (inactive)	13.6% (inactive)	82.2%	95.8%	-3.9% (inactive)	4.1% (inactive)
CC(=O)Nc1ccc(S(=O)(=O)CCC#N)cc1	109% (inactive)	89.4% (inactive)	91.7% (inactive)	-6.28% (inactive)	98%	91.7%	-1.17% (inactive)	5.41% (inactive)
CCOc1ccc2c(c1)c1nnc(SCC(=O)N3CCC(C)CC3)nc1n2C	84% (inactive)	70.9% (inactive)	95.8% (inactive)	8.51% (inactive)	87.3%	95.8%	-3.78% (inactive)	-1.45% (inactive)
O=C(COC(=O)c1ccccc1C(=O)c1ccccc1)c1ccco1	59% (inactive)	105% (inactive)	90.3% (inactive)	2.52% (inactive)	87.8%	90.3%	-1.1% (inactive)	2.36% (inactive)
COc1ccc(N2C(=O)C(Cl)=C(N3CCCC3)C2=O)cc1	97% (inactive)	86.1% (inactive)	94.7% (inactive)	9.9% (inactive)	84.8%	94.7%	-6.08% (inactive)	-6.18% (inactive)
Cc1ccc2c(c1)C(O)(CC(=O)c1ccc3c(c1)OCO3)C(=O)N2 (stereo not drawn)	78% (inactive)	92.3% (inactive)	94.3% (inactive)	8.13% (inactive)	86.2%	94.3%	-4.11% (inactive)	-7.58% (inactive)
COCc1[nH]nc2c1C(c1cc(OC)c(O)c(OC)c1)C(C#N)=C(N)O2 (stereo not drawn)	98% (inactive)	102% (inactive)	93% (inactive)	-2% (inactive)	95%	93%	-10.3% (inactive)	4.03% (inactive)
O=C(CSc1nnc(-c2ccco2)n1-c1ccccc1)N1CCN(C(=O)c2ccco2)CC1	137% (inactive)	80.3% (inactive)	84.4% (inactive)	-1.54% (inactive)	85.9%	84.4%	-1.17% (inactive)	-0.82% (inactive)
CCOC(=O)C1=C(c2ccccc2)N2CCS(=O)(=O)N=C2S1	92% (inactive)	96.9% (inactive)	90.2% (inactive)	6.51% (inactive)	83.7%	90.2%	-2.13% (inactive)	0% (inactive)
CCOC(=O)C1CCN(CC(=O)c2c(C)[nH]c3ccccc23)CC1	100% (inactive)	112% (inactive)	92.6% (inactive)	0.74% (inactive)	91.9%	92.6%	-0.67% (inactive)	-2.73% (inactive)
CC1CN(C(=O)CSc2nnc(-c3ccc(Cl)cc3)n2C)CC(C)O1 (stereo not drawn)	78% (inactive)	110% (inactive)	99.5% (inactive)	5.23% (inactive)	94.2%	99.5%	-6.08% (inactive)	2.91% (inactive)
Cc1ccc2nc3c(cc(C(=O)NCC4CCCO4)n3C)c(=O)n2c1 (stereo not drawn)	134% (inactive)	110% (inactive)	94.9% (inactive)	7.85% (inactive)	87.1%	94.9%	-0.96% (inactive)	25.2% (inactive)
O=C(CN(Cc1ccc(F)cc1)C(=O)c1ccco1)NCc1ccc(F)cc1	104% (inactive)	112% (inactive)	94.1% (inactive)	18.5% (inactive)	75.6%	94.1%	-8% (inactive)	-6.91% (inactive)
Cc1cccc(N2CCN(C(=O)C3CCCN(S(=O)(=O)c4c(C)noc4C)C3)CC2)c1C (stereo not drawn)	78% (inactive)	53.1% (inactive)	81.9% (inactive)	2.14% (inactive)	79.7%	81.9%	-3.21% (inactive)	0.83% (inactive)
COc1ccccc1CC(=O)NCC1CCCO1 (stereo not drawn)	110% (inactive)	113% (inactive)	99% (inactive)	8.34% (inactive)	90.7%	99%	-8.13% (inactive)	-4.55% (inactive)
Cc1cccc(NC(=O)CC2CCC2)c1	87% (inactive)	102% (inactive)	99.8% (inactive)	-2.9% (inactive)	103%	99.8%	-5.75% (inactive)	4.55% (inactive)
